Measurements from ChEMBL document CHEMBL1177890, “Synthesis and biological evaluation of new 2-chloro-3-((4-phenyl-1H-1,2,3-triazol-1-yl)methyl)quinoline derivatives via click chemistry approach” (2010).
Converted amounts (≈) assume the structure as drawn.

Tests used:
Assay type in all cases: functional
Bacillus subtilis [1] = experiment: Antibacterial activity against Bacillus subtilis NCIM 2250 after 48 hrs by agar cup plate method
Summary of the method: (§1)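 Agar cup plate diffusion with compounds dissolved in DMSO. Bacteria (B. subtilis, E. coli) were grown on Mueller Hinton agar at 37 ± 0.5 °C. Fungi (C. albicans, A. niger) were grown on Czapek Dox medium at 28 ± 0.5 °C. Incubation was 48 h. The read-out was the diameter of the inhibition zone, averaged over three independent determinations.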

Escherichia coli [2] = experiment: Antibacterial activity against Escherichia coli ATCC 25922 after 48 hrs by agar cup plate method; summary of the method: as §1
Candida albicans [3] = experiment: Antifungal activity against Candida albicans MTCC 277 after 48 hrs by agar cup plate method; summary of the method: as §1
Aspergillus niger [4] = experiment: Antifungal activity against Aspergillus niger NCIM 545 after 48 hrs by agar cup plate method; summary of the method: as §1
Bacillus subtilis [5] = experiment: Antibacterial activity against Bacillus subtilis NCIM 2250 after 24 to 72 hrs by cup plate method
Summary of the method: (§2)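 MIC by cup plate method on Mueller Hinton agar plates containing compound at 0 (control), 1, 2, 3, 5, 10, 15, 20, 30 or 40 µg/mL. Plates were prepared per NCCLS M7-A5 and incubated at 37 °C. They were examined after 24 h and, where necessary, incubated further for 72 h. The MIC was taken as the lowest concentration giving inhibition.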

Escherichia coli [6] = experiment: Antibacterial activity against Escherichia coli ATCC 25922 after 24 to 72 hrs by cup plate method; summary of the method: as §2
Candida albicans [7] = experiment: Antifungal activity against Candida albicans MTCC 277 after 24 to 72 hrs by cup plate method; summary of the method: as §2
Aspergillus niger [8] = experiment: Antifungal activity against Aspergillus niger NCIM 545 after 24 to 72 hrs by cup plate method; summary of the method: as §2

Structure (SMILES)	diameter of the inhibition zone (DIZ) (Bacillus subtilis [1]) [mm]	diameter of the inhibition zone (DIZ) (Escherichia coli [2]) [mm]	diameter of the inhibition zone (DIZ) (Candida albicans [3]) [mm]	diameter of the inhibition zone (DIZ) (Aspergillus niger [4]) [mm]	MIC (Bacillus subtilis [5]) [µg/mL]	MIC (Escherichia coli [6]) [µg/mL]	MIC (Candida albicans [7]) [µg/mL]	MIC (Aspergillus niger [8]) [µg/mL]
Clc1nc2ccccc2cc1Cn1cc(-c2ccccc2)nn1	13.5	12	16	10	15 (≈ 46.8 µM)	15 (≈ 46.8 µM)	15 (≈ 46.8 µM)	20 (≈ 62.3 µM)
Cc1ccc2nc(Cl)c(Cn3cc(-c4ccccc4)nn3)cc2c1	11.4	14	14.7	16.1	25 (≈ 74.7 µM)	15 (≈ 44.8 µM)	15 (≈ 44.8 µM)	10 (≈ 29.9 µM)
CCc1cccc2cc(Cn3cc(-c4ccccc4)nn3)c(Cl)nc12	16.1	15.9	14		10 (≈ 28.7 µM)	15 (≈ 43 µM)	15 (≈ 43 µM)	
Cc1ccc2cc(Cn3cc(-c4ccccc4)nn3)c(Cl)nc2c1	16.6	14	16.4		10 (≈ 29.9 µM)	15 (≈ 44.8 µM)	10 (≈ 29.9 µM)	
Cc1cccc2cc(Cn3cc(-c4ccccc4)nn3)c(Cl)nc12	12	12	13.4	12.7	20 (≈ 59.7 µM)	20 (≈ 59.7 µM)	25 (≈ 74.7 µM)	20 (≈ 59.7 µM)
COc1ccc2nc(Cl)c(Cn3cc(-c4ccccc4)nn3)cc2c1	16.7		15.7	16.3	10 (≈ 28.5 µM)		15 (≈ 42.8 µM)	15 (≈ 42.8 µM)
COc1ccc2cc(Cn3cc(-c4ccccc4)nn3)c(Cl)nc2c1	16	16.4	14		10 (≈ 28.5 µM)	10 (≈ 28.5 µM)	15 (≈ 42.8 µM)	20 (≈ 57 µM)
CCOc1ccc2nc(Cl)c(Cn3cc(-c4ccccc4)nn3)cc2c1			16.5	12.8			10 (≈ 27.4 µM)	
COC1=CC(=O)C[C@@H](C)[C@]12Oc1c(Cl)c(OC)cc(OC)c1C2=O [GRISEOFULVIN]			16.9	16.6			5 (≈ 14.2 µM)	
CN[C@@H]1[C@H](O[C@H]2[C@H](O[C@H]3[C@H](O)[C@@H](O)[C@H](N=C(N)N)[C@@H](O)[C@@H]3N=C(N)N)O[C@@H](C)[C@]2(O)C=O)O[C@@H](CO)[C@H](O)[C@H]1O [STREPTOMYCIN]	16.5	16.1			5 (≈ 8.6 µM)	5 (≈ 8.6 µM)		5 (≈ 8.6 µM)
